The list is not random: actives were taken first. Their share in the collection is about 2.6%.
T cruzi inh – inhibitors of intracellular T. cruzi growth, primary screen, luminescence, NIH3T3 host cells | T. cruzi beta-gal in NIH3T3, 90 h | inhibition, % (test concentration not listed) | 1.4% of 300,000 active | AID 1885, 2009;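 active = mean inhibition across valid replicates above about 55%, limit read from the data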;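 also: signal also drops with host cell toxicity which is not excluded here; 0% = plate median of DMSO wells and 100% = zero luminescence signal; higher percent means less beta-gal luminescence so fewer parasites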
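System: NIH/3T3 fibroblasts plus reporter T. cruzi. Medium: DMEM plus 2% FBS. Probe or stimulus: 5000 reporter trypomastigotes per well. Compound: single 50 nL compound addition per well in DMSO. Incubation: co-culture of at least 90 h after 3 h attachment. Detection: GalScreen β-gal luminescence, detergent lysis, 60 min. Evaluation: parasite load inhibition, %.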
CHT block – inhibitors of human choline transporter CHT. B-score at 10 µM. AID 488975, 2010. High affinity choline transporter 1 (Homo sapiens), Q9GZV3. CHT-expressing cells, membrane potential dye, choline response; stronger effect = lower value. 0.86% of 310,000 active;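 active = B-score over 3 SD under the library average, and starting fluorescence ratio not unusually high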;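 also: choline stimulus applied at its EC90 after an EC20 pre-addition; B-score computed on integrated fluorescence ratio after choline addition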
CHT PAM – CHT positive allosteric modulators, primary screen, cell-based, membrane potential dye, choline EC20; High affinity choline transporter 1 (Homo sapiens), Q9GZV3; CHT-expressing cells; stronger effect = higher value; LV-AA mutant CHT in HEK293 cells; B-score at 10 µM; 0.49% of 310,000 active;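 active = initial fluorescence not abnormally high and integrated response B-score, plate-corrected, over 3 SD above library mean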
PolyA inhibitor – polyadenylation inhibitors in yeast reporter cells, primary screen, luminescence, S. cerevisiae; 0.02% of 300,000 active; activity score, % at 12 µM; S. cerevisiae SKY197-pL101 polyadenylation reporter, beta-gal luminescence; efflux-impaired pdr1/pdr3 knockout yeast; score 100 = 6 SD above DMSO;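 active = lowest replicate activity score at least 50, where 100 means six control SD above control mean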;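 also: yeast exposed to compound for 9 h at 30 °C; higher score means more reporter readthrough which indicates perturbed polyadenylation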
CHT activ conf – CHT activators, confirmation, cell-based, membrane potential dye, duplicate | CHT-expressing cells, membrane potential dye fluorescence (FDSS); % of choline EC20–EC90 response window; HEK293 expressing CHT LV-AA mutant; choline added at its EC20 | AID 504833, 2011 | activation, % at 10 µM | shares compounds with CHT PAM | 91% of 2,500 active;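 active = primary screen active, with duplicate mean activation above negative control mean plus 3 SD, cut at about 11% in these data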
HEK293 MP dye – membrane potential response in parental HEK293 cells, counter-screen for CHT activator project, cell-based, membrane potential dye. 62% of 2,500 active. shares compounds with CHT PAM. ratio readout change at 10 µM, hits read low. membrane potential dye fluorescence (FDSS); measured after EC20 choline addition;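 active = duplicate-averaged ratio beyond 3 SD from buffer wells, up or down, though filed actives are nearly all decreases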
* marks the source's active call; other numbers are inactive results; i = inactive; ? = inconclusive; . = no result shown.

SMILES	T cruzi inh	CHT block	CHT PAM	PolyA inhibitor	CHT activ conf	HEK293 MP dye
CCCc1cc(=O)oc2cc(OCC(=O)NCCCn3ccnc3)ccc12	-10.1	i	i	7.6	51.7*	-30.9*
CC[N+](CC)(CC)C/C=C/CN1CCCCC1	-6.9	i	i	-3.1	39.7*	-42.5*
C=CCn1c(SCc2c(C)noc2C)nc2cc(C(=O)O)ccc2c1=O	9.8	i	i	8.6	.	.
O=C(NCC(c1ccco1)N1CCc2ccccc21)c1ccccc1Cl (stereo not given)	0.8	i	9.36*	12.1	29.2*	i
Cc1noc(C)c1CSc1nc2ccccc2c(=O)n1-c1ccc(F)cc1F	?	i	10.8*	-35.0	9.7	i
CN1CCN(NC(=O)c2cc(-c3ccccn3)nc3ccccc23)CC1	.	i	i	.	.	.
COCCn1c(C)cc(C(=O)CSc2cc(C)c3ccc(OC)cc3n2)c1C	-5.0	i	i	0.0	.	.
O=C1COC(c2ccccc2)=CN1Cc1ccccc1	-14.1	i	i	8.3	.	.
COc1ccc(NC(=O)c2cc([N+](=O)[O-])ccc2N2CCN(C)CC2)cc1	-2.8	i	8.39*	9.0	52.0*	-64.1*
Cc1cc(N2CCN(C3CCCC3)CC2)n2c(nc3ccccc32)c1C#N	1.1	i	7.06*	-0.8	2.6	i
Cc1c(C(=O)N/N=C/c2cccnc2)nnn1-c1nonc1N	-9.8	i	i	-2.5	30.7*	-44.9*
C=CCn1c(SCc2c(C)noc2C)nc2ccccc2c1=O	-52.3	i	6.61*	-16.9	27.4*	i
CCc1ccc(S(=O)(=O)Nc2cc3c(cc2N2CCOCC2)n(C)c(=O)c(=O)n3C)cc1	12.3	i	7.23*	4.1	55.5*	-46.7*
Cc1ccc(N(CC(=O)NC2CC2)S(=O)(=O)c2ccccc2)c(C)c1	-4.4	i	i	12.0	.	.
Cc1nnsc1C(=O)Nc1ccc(S(=O)(=O)N2CCCC(C)C2)cc1 (stereo not given)	-19.6	i	i	2.9	.	.
CC(C)c1ccc(NC(=O)c2cc([N+](=O)[O-])ccc2N2CCOCC2)cc1	20.0	i	i	-15.8	28.7*	i
Cc1c(NCc2cc(Cl)ccc2O)c(=O)n(-c2ccccc2)n1C	9.9	i	i	-4.8	.	.
COc1ccc(CC2(C)OC(c3ccc(C)c([N+](=O)[O-])c3)=NN2C(C)=O)cc1 (stereo not given)	-1.0	i	i	-8.3	27.0*	i
O=C(c1c(F)cccc1F)N1CCCC(c2nc(-c3ccc(F)cc3)no2)C1 (stereo not given)	-18.1	i	i	16.2	.	.
COc1cc([N+](=O)[O-])ccc1-c1ccc(/C=N\n2cnnc2)o1	10.6	i	i	11.7	.	.
Cc1cc(Nc2cccc(C(=O)O)c2)n2ncnc2n1	0.6	i	i	-14.3	.	.
CN(C)CCCNc1c2c(nc3ccccc13)CCC2	38.5	i	i	3.2	62.2*	-65.9*
S=c1nccc(-c2ccc(Cl)cc2)[nH]1	-3.3	i	i	0.3	.	.
COC(=O)C1=C(C)N(Cc2ccccc2)C(=NCC(C)C)N[C@H]1c1ccccc1	35.4	i	i	-6.0	34.9*	i
CCn1c(C(=O)O)c(CC(=O)Nc2ccc(Br)cc2C)c2ccccc21	-4.1	i	i	11.0	.	.
CCc1cc(C(=O)N2CCCC(CO)(Cc3ccc(F)cc3)C2)n(C)n1 (stereo not given)	-8.9	i	i	-1.7	.	.

Screening results from PubChem.
